Activity calls are given as the source filed them.
What was measured:
Mus musculus [1] = test: Neurotoxicity in mouse assessed as motor impairment at 100 mg/kg, ip measured for one min by rotarod test; type: toxicity, organism-based; details: in vivo, 1 min
Summary of the method: (§1)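 Mice trained on an accelerating rotarod, then tested at least 24 h later after ip pretreatment, on a rod turning at 10 rpm. Neurotoxicity was scored as failure to stay on the rod for one minute. Read-out is mice impaired over mice tested.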

Mus musculus [2] = test: Anticonvulsant activity in mouse assessed as current strength required to induce tonic hind-limb extension in 50% of the animals at 10 mg/kg, ip by maximal electroshock seizure threshold test (reference value: 6.05 to 8.13 mA); type: functional
[3] = Cytotoxicity against mouse CRL-2541 cells assessed as effect on cell viability at 10 to 250 uM after 24 hrs by MTT assay; type: cell-based
Mus musculus [4] = test: Anticonvulsant activity in mouse assessed as protection against maximal electroshock-induced seizures at 100 mg/kg, ip; type: functional, organism-based
Summary of the method: (§2)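 Mice dosed ip; maximal seizures induced by auricular electroshock (25 mA, 500 V, 50 Hz, 0.2 s). Endpoint: hind-limb tonic extension; animals without it scored protected. Read-out is number protected over number tested.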

Mus musculus [5] = test: Toxicity in mouse assessed as effect on spontaneous activity at 21 mg/kg, ip measured for 30 mins by photoresistor actometer relative to control; type: organism-based; details: in vivo, 0.5 h
Summary of the method: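 Mice dosed ip; locomotor activity by photoresistor actometers counting light-beam interruptions. Each mouse was habituated 30 min in a cage, then crossings were counted over a 30 min session. Data are mean ± SEM and % change vs control; unpaired t test.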

Mus musculus [6] = test: Analgesic activity in mouse assessed as decrease in time of paw licking during phase 2 at 21 mg/kg, ip measured for 15 to 30 mins by formalin test relative to control; type: functional; parameters: scale not given: the % may be the effect or the level left
Summary of the method: (§3)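 Formalin test in mice: 20 μL of 5% formalin injected intraplantarly into the right hind paw. Each mouse was observed alone in a glass beaker for 30 min. Time (s) spent licking or biting the injected paw was recorded at 0–5 min (acute phase) and 15–30 min (inflammatory phase).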

Mus musculus [7] = test: Anticonvulsant activity in mouse assessed as increase in electroconvulsive threshold at 10 mg/kg, ip by maximal electroshock seizure threshold test relative to control; type: functional
Mus musculus [8] = test: Anticonvulsant activity in mouse assessed as protection against subcutaneous pentylenetetrazole-induced seizures at 100 mg/kg, ip measured for 30 mins post pentylenetetrazole challenge at 0.5 hrs after compound dosing relative to control; type: functional
HepG2 [9] = test: Cytotoxicity against human HepG2 cells assessed as effect on cell viability at 10 to 250 uM after 24 hrs by neutral red assay; type: cell-based; details: hepg2, 24 h
Summary of the method: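 HepG2 cells seeded at 5 × 10^4 per well, then after 24 h given medium with 10–250 μM for 24 h. Viability by neutral red staining, OD 570 nm. Results are % of control ± SEM, three independent experiments.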

Mus musculus [10] = test: Neurotoxicity in mouse assessed as motor impairment by measuring time of escaping from chimney at 21 mg/kg, ip measured for 60 secs (reference value: 8.87 +/- 1.79 secs); type: toxicity, organism-based; details: in vivo, 1 min
Summary of the method: (§4)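 Mice dosed ip; trained, selected animals placed in a horizontal tube 25 cm long and 2.5 cm in diameter, then tube reversed so mice must climb out backward. Read-outs: escape time (s) ± SEM and % animals losing coordination versus control. Unpaired t test.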

HepG2 [11] = test: Cytotoxicity against human HepG2 cells assessed as effect on cell viability at 10 to 250 uM after 24 hrs by MTT assay; type: cell-based; details: hepg2, 24 h
Summary of the method: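 HepG2 cells grown in MEM with 10% FBS (37 °C, 5% CO2) and seeded at 1 × 10^4. After overnight culture, exposed to 10–250 μM for 24 h. MTT for 3 h, formazan dissolved, OD 570 nm. Viability is % of control ± SEM from three independent experiments.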

Mus musculus [12] = test: Toxicity in mouse at 100 mg/kg, ip measured during maximal electroshock seizure test; type: organism-based; details: in vivo
Mus musculus [13] = test: Analgesic activity in mouse assessed as decrease in time of paw licking during phase 1 at 21 mg/kg, ip measured for 5 mins by formalin test relative to control; type: functional; parameters: scale not given: the % may be the effect or the level left; summary of the method: as §3
Mus musculus [14] = test: Neurotoxicity in mouse assessed as motor impairment by measuring loss of coordination at 21 mg/kg, ip measured for 60 secs by chimney test relative to control; type: toxicity, organism-based; details: in vivo, 1 min; summary of the method: as §4
Mus musculus [15] = test: Anticonvulsant activity in mouse assessed as protection against subcutaneous pentylenetetrazole-induced seizures by measuring latency time of tonic seizures at 100 mg/kg, ip measured for 30 mins post pentylenetetrazole challenge at 0.5 hrs after compound dosing (reference value: 562.8 to 614.9 secs); type: functional
Mus musculus [16] = test: Neurotoxicity in mouse assessed as motor impairment at 30 mg/kg, ip measured for one min by rotarod test; type: toxicity, organism-based; details: in vivo, 1 min; summary of the method: as §1
Mus musculus [17] = test: Toxicity in mouse at 30 mg/kg, ip measured during maximal electroshock seizure test; type: organism-based; details: in vivo
Mus musculus [18] = test: Anticonvulsant activity in mouse assessed as protection against maximal electroshock-induced seizures at 30 mg/kg, ip; type: functional, organism-based; summary of the method: as §2
Mus musculus [19] = test: Anticonvulsant activity in mouse assessed as protection against maximal electroshock-induced seizures at 60 mg/kg, ip; type: functional, organism-based; summary of the method: as §2
[20] = Protection index, ratio of TD50 for neurotoxicity in ip dosed mouse by rotarod test to ED50 for anticonvulsant activity in mouse by maximal electroshock seizure test; type: toxicity, organism-based; details: in vivo, read-out: Ratio TD50/ED50
Mus musculus [21] = test: Anticonvulsant activity in ip dosed mouse assessed as protection against maximal electroshock-induced seizures; type: functional
Summary of the method: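 Mice were dosed ip. Maximal seizures were induced by auricular electrodes (25 mA, 500 V, 50 Hz, 0.2 s). Absence of hind-limb tonic extension counted as protection. […] Motor impairment was scored on a 10 rpm rotarod, giving TD50 the same way.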

[22] = Neurotoxicity in ip dosed mouse assessed as motor impairment measured for one min by rotarod test; type: toxicity, organism-based; details: in vivo; summary of the method: as §1

## Cc1cccc(Cl)c1OCCCCN[C@@H](C)CO
Mus musculus [1]
  Activity: Toxic

## Cc1cc(C)c(OCCCN2CCC(O)CC2)c(C)c1
Mus musculus [2]
  Activity: 9.15 mA
[3]
  Activity: Non-Toxic
Mus musculus [4]
  Activity: Active
Mus musculus [5]
  Activity: 19.76%
Mus musculus [6]
  Activity: 4.87%
Mus musculus [7]
  Activity: 12.55%
Mus musculus [8]
  Activity: inactive
HepG2 [9]
  Activity: Non-Toxic
Mus musculus [10]
  Time: 6.5 s
HepG2 [11]
  Activity: Non-Toxic
Mus musculus [12]
  Activity: Non-Toxic
Mus musculus [13]
  Activity: 27.01%
Mus musculus [14]
  Activity: 0%
Mus musculus [15]
  Time: 275.4 s

## Cc1ccc(Cl)c(OCCCCN[C@H](C)CO)c1
Mus musculus [4]
  Activity: Active
Mus musculus [1]
  Activity: Toxic
Mus musculus [16]
  Activity: Non-Toxic
Mus musculus [17]
  Activity: Non-Toxic
Mus musculus [18]
  Activity: inactive
Mus musculus [12]
  Activity: Non-Toxic

## CC[C@@H](CO)NCCCCOc1cc(C)ccc1Cl
Mus musculus [4]
  Activity: Active
Mus musculus [1]
  Activity: Toxic
Mus musculus [17]
  Activity: Non-Toxic
Mus musculus [18]
  Activity: inactive
Mus musculus [12]
  Activity: Non-Toxic

## Cc1cccc(C)c1OCCCCN[C@H]1CC[C@H](O)CC1
Mus musculus [19]
  Activity: inactive
Mus musculus [12]
  Activity: Toxic

## Cc1cccc(Cl)c1OCCOCCNC[C@H](O)c1ccccc1
Mus musculus [1]
  Activity: Toxic

## Cc1ccc(Cl)c(OCCN[C@H]2CC[C@H](O)CC2)c1
Mus musculus [1]
  Activity: Toxic

## Cc1ccc(Cl)c(OCCOCCN2CCC(O)CC2)c1
Mus musculus [4]
  Activity: Active
Mus musculus [16]
  Activity: Non-Toxic
Mus musculus [18]
  Activity: inactive
Mus musculus [12]
  Activity: Non-Toxic

## CC[C@H](CO)NCCCCOc1cc(C)ccc1Cl
Mus musculus [4]
  Activity: Active
Mus musculus [1]
  Activity: Toxic
Mus musculus [16]
  Activity: Non-Toxic
Mus musculus [17]
  Activity: Non-Toxic
Mus musculus [12]
  Activity: Non-Toxic

## Cc1cccc(Cl)c1OCCCCN[C@H]1CC[C@H](O)CC1
[20]
  selectivity ratio: 1.22
Mus musculus [4]
  Activity: Active
Mus musculus [21]
  ED50: 41.1 mg/kg
Mus musculus [12]
  Activity: Non-Toxic
[22]
  TD50 at 1 min: 50 mg/kg

## CC[C@@H](CO)NCCOc1c(C)cccc1C
[20]
  selectivity ratio: 4.55

Source: ChEMBL document CHEMBL4261484, “Design, synthesis and anticonvulsant-analgesic activity of new N-[(phenoxy)alkyl]- and N-[(phenoxy)ethoxyethyl]aminoalkanols” (Medchemcomm, 2017)
